Consider 95 molecules from PubChem BioAssay AID573 (SRMLSC, 2007).

Out of some 65,000 compounds screened, about 1,400 (2.2%) were called active. Shown is part of a subset that was picked to be rich in actives. Values without a mark were called inactive.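 How the source made its calls: active means growth inhibition at or above a cutoff equal to the mean over every tested compound plus 3 SD (cut at about 60% in these data); inactive means the rest.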

A short description of this test: E. coli ΔtolC antibacterial growth inhibition – strain BW25113 ΔtolC::kan, 384-well, primary screen (AID 573).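 Further: growth measured after 20 h incubation at 37 °C.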 The conditions noted are these: E. coli BW25113 tolC mutant growth, OD615; stronger effect = higher value; screened at 10 µM (by protocol). In outline:
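Material: E. coli BW25113 ΔtolC::kan, tolC deletion mutant strain. Measure: percent growth inhibition. Schedule: 37 °C, 20 h exposure. Doses: single-point testing at 10 µM. Signal: A615 absorbance measurement. Buffer or medium: kanamycin-containing LB broth (50 µg/mL).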
With `O=C(NCCCN1CCCCCC1)C1CC(=O)N(C2CCCC2)C1` (stereo not given), the growth inhibition was -11.7%.

For `COC(=O)CSc1nc(C2CC2)nc2ccccc12`, the growth inhibition is 15.2%.

Take `COc1ccc2c(c1)CCc1c(C(=O)Nc3c(C)n(C)n(-c4ccccc4)c3=O)noc1-2`: the growth inhibition is -4.64%.

Take `O=C(Nc1nc(-c2ccncc2)cs1)C1COc2ccccc2O1` (stereo not given): the growth inhibition is 36.7%.

Regarding `CCOC(=O)C1CCN(c2ncnc3c2oc2ccc(Br)cc23)CC1`, the growth inhibition was 100% (active).

As for `CC(C)CCNC(=O)CCNS(=O)(=O)c1ccc(Cl)cc1`, the growth inhibition was 7.04%.

For `COc1ccc(CCNC(=O)c2ccco2)cc1`, the growth inhibition was -4.03%.

With `CCCCCn1c(SCCC(C)C)nc2c1c(=O)[nH]c(=O)n2C`, the growth inhibition is 64.3% (active).

As to `O=C(Nc1ccccc1)N(Cc1cccnc1)Cc1ccco1`, the growth inhibition was -11.4%.

Consider `C=CCn1cnc2scc(-c3ccccc3)c2c1=O`, for which the growth inhibition was 6.35%.

Consider `NC(=O)c1ccccc1NC(=O)c1ccccc1F`, for which the growth inhibition was -2.79%.

With `N#Cc1c(N)n(CCOC(=O)c2ccc(Cl)cc2)c2nc3ccccc3nc12`, the growth inhibition was 5%.

As for `Cc1cc(NS(=O)(=O)c2ccccc2)no1`, the growth inhibition is -26.8%.

As for `C=C(C)COc1ccc(-c2n[nH]c(C)c2-c2ccccc2OC)c(O)c1`, the growth inhibition was 88.4% (active).

In the case of `O=C(Nc1ccccc1N1CCN(c2ccccc2)CC1)c1cccc(F)c1`, the growth inhibition was 17.8%.

In the case of `NC(=O)C1CC=CCC1C(=O)OCC(Cl)=C(Cl)Cl` (stereo not given), the growth inhibition was 3.92%.

For `Cc1cc(C)n(-c2nc(SCC(=O)N3CCCC3)c3c4c(sc3n2)CCCC4)n1`, the growth inhibition is 85.9% (active).

Turning to `COc1ccc(CCN2C(=O)c3[nH]nc(-c4ccccc4O)c3C2c2ccc(C)cc2)cc1OC` (stereo not given), the growth inhibition was 64.4% (active).

As for `COc1cccc(Nc2nnc(SCC(=O)N3CC(C)OC(C)C3)s2)c1` (stereo not given), the growth inhibition is 8.6%.

Take `Cc1nc2nc(COc3ccccc3)[nH]n2c(=O)c1C`: the growth inhibition was 11.6%.

As to `CCN(CC)C(=O)CSc1nnc(-c2cccc(OC)c2)o1`, the growth inhibition was -2.54%.

On to `CC1CCN(c2oc(-c3ccccc3F)nc2C#N)CC1`, for which the growth inhibition was 71.3% (active).

For the molecule `Cc1nc2c(-c3ccccc3)c(C)[nH]n2c(=O)c1Cl`, the growth inhibition was 98% (active).

Take `CCOC(=O)CSc1nnc(-c2cccc(Br)c2)o1`: the growth inhibition was -4.64%.

With `COc1ccc(N2C(=O)CC(N3CCC(C(N)=O)CC3)C2=O)cc1` (stereo not given), the growth inhibition was -10.9%.

On to `Cc1nc2nc(COc3ccccc3)[nH]n2c(=O)c1Cc1ccccc1`, for which the growth inhibition was 100% (active).

Regarding `C=CCOc1nc2c(c(=O)n(C)c(=O)n2C)n1Cc1ccc(Cl)cc1Cl`, the growth inhibition is 12.2%.

`Cc1cc(C)c(C#N)c(SCc2[nH]nc3c2C(c2ccccc2)C(C#N)=C(N)O3)n1` (stereo not given): the growth inhibition was 18.3%.

In the case of `CC1(C)Cc2ccccc2-c2nc(CN3CCOCC3)[nH]c(=O)c21`, the growth inhibition was 5.57%.

For `COc1cc2ccccc2cc1C(=O)Nc1ccc(S(=O)(=O)Nc2cc(C)on2)cc1`, the growth inhibition is 78.6% (active).

Consider `Cc1ccc(SCCN2C(=O)NC(C)(C)C2=O)cc1`, for which the growth inhibition is 13.1%.

With `CCCCc1nc2c(=O)[nH]c3ccccc3c2o1`, the growth inhibition is -2.92%.

In the case of `O=C(Nc1ccc(Cl)cn1)Nc1cccs1`, the growth inhibition is 6.13%.

`O=C(CSc1nnc(-c2ccco2)n1Cc1ccccc1)NC(=O)NCc1ccco1`: the growth inhibition is 12.2%.

Regarding `CCOc1ccc2nc(NCCNS(=O)(=O)c3ccccc3)c(C#N)cc2c1`, the growth inhibition is -0.48%.

For the molecule `N#Cc1nc(Cc2ccccc2)oc1NCCc1ccccc1`, the growth inhibition is 74.2% (active).

For `O=C1CSC(c2cccc(F)c2)N1c1ccccc1F` (stereo not given), the growth inhibition is 9.21%.

As to `O=S(=O)(c1ccc(F)cc1)N1CCN(Cc2ccccc2C(F)(F)F)CC1`, the growth inhibition is 38.3%.

As to `COC(=O)c1sc(=S)n(-c2ccccc2)c1N`, the growth inhibition was -12.6%.

As to `COCCNc1nc(-n2nc(C)cc2C)nc2sc3c(c12)CCCC3`, the growth inhibition was 94.3% (active).

Take `O=C(Nc1ccccc1F)C1C2C=CC3(O2)C1C(=O)N(c1cccnc1)C3C(=O)NC1CCCCC1` (stereo not given): the growth inhibition was -12.5%.

Turning to `Cc1nonc1NC(=O)c1ccccc1Br`, the growth inhibition was -1.19%.

For `CCOc1ccc(Nc2oc(Cc3ccccc3)nc2C#N)cc1`, the growth inhibition was 31.9%.

Regarding `O/N=C1\CC2(Cc3nonc31)OCCO2`, the growth inhibition was -23.4%.

On to `CCCOc1ccc2c3c(c(=O)oc2c1OCCC)CCC3`, for which the growth inhibition was 73% (active).

Turning to `CC1=CC(C)(C)N(C(=O)CSc2nccn2C)c2cc(C)ccc21`, the growth inhibition is 5.87%.

With `C=CCn1c(CSc2nc3ccccc3s2)nnc1SCC(=O)NCc1ccco1`, the growth inhibition is 29.4%.

As for `N#Cc1nc(-c2ccc(OCc3ccccc3)cc2)oc1NCCCN1CCOCC1`, the growth inhibition was 96.3% (active).

As to `CC(C)c1nc(N2CCOCC2)c(C#N)c2c1COC(C)(C)C2`, the growth inhibition is 8.03%.

Turning to `CCOC(=O)C1C(=O)C=C(c2ccc(OC)cc2)CC1c1ccco1` (stereo not given), the growth inhibition was 85.4% (active).

With `COc1c(Br)cc2c(C)c(C(=O)N3CCOCC3)oc2c1Br`, the growth inhibition was 0.15%.

For the molecule `CC1(C)CC(=O)c2cc(OCC(=O)NCC3CCCO3)ccc2O1` (stereo not given), the growth inhibition was -5%.

As to `CCOC(=O)c1cc(-c2ccc(Cl)s2)nc2c1c(C)nn2C`, the growth inhibition is 8.55%.

Consider `COc1ccccc1N1CCN(C(=O)c2cc(-c3ccc(Br)cc3)on2)CC1`, for which the growth inhibition was 63.8% (active).

For `O=C1NC(Nc2nc3ccccc3s2)(C(F)(F)F)C(=O)N1C1CCCCC1` (stereo not given), the growth inhibition is 100% (active).

For `CCC(Oc1ccccc1)C(=O)NCc1cccnc1` (stereo not given), the growth inhibition is -6.02%.

`COCCn1c(C)cc(C(=O)CSc2ncnc3sc4c(c23)CCC4)c1C`: the growth inhibition was 0.17%.

On to `O=C(Nc1ccccc1N1CCCCC1)c1cccc(F)c1`, for which the growth inhibition is 100% (active).

For the molecule `COc1ncnc2sc3c(c12)CCCC3`, the growth inhibition is 2.48%.

For `Nc1nonc1-c1nc2ccccc2n1Cc1ccc(F)cc1`, the growth inhibition is -8.77%.

In the case of `c1csc(-c2nc(-c3ccncc3)no2)c1`, the growth inhibition was 1.08%.

Take `N#Cc1nc(Cc2cccc3ccccc23)oc1NCc1ccc2c(c1)OCO2`: the growth inhibition is 57.4%.

For `O=C(NCCCCO)C(F)(F)C(F)(F)C(F)(F)C(=O)NCCCCO`, the growth inhibition is -11%.

Take `Cc1cc(=O)[nH]c(=S)[nH]1`: the growth inhibition was -13.2%.

In the case of `COc1cc(OC)cc(C(=O)Nc2ccc(-c3nc4ccccc4o3)c(O)c2)c1`, the growth inhibition was 19.7%.

For `CC1CCCN(Cc2nc3c(c(=O)n(C)c(=O)n3C)n2CC(=O)c2ccccc2)C1` (stereo not given), the growth inhibition was 13.4%.

Turning to `CCOc1ccccc1-n1c(SCC(=O)NCc2ccco2)nnc1-c1ccncc1`, the growth inhibition was -11.1%.

As for `CNC(=O)Nc1cc(C(C)(C)C)no1`, the growth inhibition is -22.1%.

Take `N#Cc1nc(COc2ccc(Cl)cc2)oc1N1CCCC1`: the growth inhibition is 7.84%.

Take `CCOC(=O)N1CCN(C(=O)C2CCN(c3ncnc4c3sc3cccc(F)c34)CC2)CC1`: the growth inhibition is 32.2%.

As to `O=C(Nc1ccc(Cl)cn1)c1cnn2cccnc12`, the growth inhibition is -3.45%.

Regarding `COc1ccccc1N1CCN(C(=O)c2c(-c3c(Cl)cccc3Cl)noc2C)CC1`, the growth inhibition is 23.5%.

As for `COc1ccc(S(=O)(=O)N2CCOCC2)cc1C(=O)Nc1nc2ccccc2s1`, the growth inhibition was -15.6%.

`Clc1ccccc1CSc1nnc(-c2ccco2)c(-c2ccco2)n1`: the growth inhibition was 9.86%.

Consider `CCn1c(SCC(=O)Nc2nc3ccc(OC)cc3s2)nnc1-c1ccoc1C`, for which the growth inhibition is 27.9%.

For the molecule `COc1ccc(-c2nc(CS(=O)CC(=O)N3CCc4ccccc4C3)c(C)o2)cc1` (stereo not given), the growth inhibition is 3.93%.

`C=CCn1c(SCC(=O)Nc2nc3ccccc3s2)nnc1-c1ccccc1O`: the growth inhibition was 87.9% (active).

Take `Cc1ccccc1-c1nc(CS(=O)(=O)CC(=O)N2CCc3ccccc3C2)c(C)o1`: the growth inhibition was 63% (active).

On to `CCOC(=O)Cn1c(CN(Cc2ccccc2)Cc2ccccc2)nc2c1c(=O)[nH]c(=O)n2C`, for which the growth inhibition is 13%.

For the molecule `CCc1nnc(NS(=O)(=O)c2ccc(NS(=O)(=O)c3ccccc3)cc2)s1`, the growth inhibition was 19%.

As to `CCOc1ccccc1NC(=O)CCN1CCN(S(=O)(=O)c2ccc(OC)cc2)CC1`, the growth inhibition is -7.02%.

With `CC(C)C(=O)N1c2ccccc2NC2=C(C(=O)CCC2)C1c1ccc(N(C)C)cc1` (stereo not given), the growth inhibition is -4.93%.

Regarding `Cc1cc2nc(-c3ccc(NC(=O)c4cccnc4)cc3)oc2cc1C`, the growth inhibition was 10.2%.

`CCC(C)(C)n1nnnc1C(c1cccs1)N1CCN(Cc2ccccc2)CC1` (stereo not given): the growth inhibition was 4.31%.

In the case of `COC(=O)COc1ccc(S(=O)(=O)Nc2ccc(NC(C)=O)cc2)cc1`, the growth inhibition is -1.6%.

Consider `COC(=O)c1cccc(NC(=O)CSc2nc(C)cc(=O)[nH]2)c1`, for which the growth inhibition is 10.2%.

As for `Cc1cc(C)c(C#N)c(SCS(=O)c2ccc(C(C)(C)C)cc2)n1` (stereo not given), the growth inhibition was 70.6% (active).

Consider `O=C(NCCCNCc1ccccc1)c1ccc(/C=N/O)nc1`, for which the growth inhibition is -12.5%.

Regarding `Cc1c(C(=O)N2CCOCC2)[nH]c2ccc(OCc3ccccc3)cc12`, the growth inhibition was 1.84%.

As to `O=C(NCc1ccco1)c1sc2cccc(F)c2c1Cl`, the growth inhibition was -1.49%.

Take `CCOC(=O)N1CCC(NC(=O)Cn2cc3c(n2)CCCCC3)CC1`: the growth inhibition was -12.2%.

`CC(C)Cc1cc(C(=O)NCCc2ccccc2)no1`: the growth inhibition is 9.12%.

Regarding `Cc1cc(NC(=O)CN2CCC(O)(c3cccc(F)c3)CC2)no1`, the growth inhibition was -18.6%.

As for `CCCC(=O)Nc1c(O)c2ccccc2[nH]c1=O`, the growth inhibition is -32.1%.

With `Cc1nc(SC(C)C)[nH]c(=O)c1Cc1ccccc1`, the growth inhibition was 0%.
